# Data from paper PMC8190911 (ACS Omega, 2021).
# Key:
# rat splenic lymphocytes = experiment: Splenic lymphocyte proliferation with Con-A and HU; type: cell-based; conditions: HU 50 μM, rutin or gallic acid 10 μM, Con-A 5 μg/mL, 48 h, MTT
# Outline: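 Spleens were taken aseptically from control rats into incomplete RPMI and minced through a strainer. Erythrocytes were lysed with 155 mM NH4Cl, 12 mM NaHCO3 and 0.1 mM EDTA, and the cells were washed and resuspended in complete RPMI. Cells were seeded at 2.5 × 10^4 per well, pretreated with test compound plus HU for 1 h at 37 °C, then stimulated with Con-A for 48 h. MTT (2.5 mg/mL, 20 μL) was added for 4 h and absorbance read at 570 nm. Groups were compared by Student's t-test.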
# [1] = target: urease from Canavalin ensiformis (jack bean) (Canavalia ensiformis, UniProt P07374); experiment: Inhibition of urease activity; type: biochemical
# [2] = target: T1, horseradish peroxidase (HRP) (Armoracia rusticana, UniProt P00433); experiment: Inhibition of HRP activity; type: biochemical
# T1 sequence (P00433 31-338 limits assumed): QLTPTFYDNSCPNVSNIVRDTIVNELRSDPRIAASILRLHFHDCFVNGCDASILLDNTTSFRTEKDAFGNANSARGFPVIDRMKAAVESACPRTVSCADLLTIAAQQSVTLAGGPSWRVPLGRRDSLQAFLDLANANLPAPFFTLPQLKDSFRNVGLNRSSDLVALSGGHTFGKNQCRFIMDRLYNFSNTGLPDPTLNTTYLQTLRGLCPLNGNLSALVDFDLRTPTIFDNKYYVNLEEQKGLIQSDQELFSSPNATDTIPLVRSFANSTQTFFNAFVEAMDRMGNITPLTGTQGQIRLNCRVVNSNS
# Outline: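 HRP (10 μL) combined with test compound (10 μL, 250–1000 μM) and 100 μL TMB. Reaction started with 0.03% (v/v) H2O2. The blue oxidised TMB product was read at 655 nm and % inhibition calculated against uninhibited activity. Sodium azide at 1000 μM served as reference inhibitor. Performed in triplicate.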
# OATP1B3 = conditions: read-out: IC50, inhibition of OATP1B3-mediated transport of CCK-8; ref Li et al.; cited from earlier work
# [3] = rat; cited from earlier work
# red blood cells = experiment: Hemolysis assay on rat RBCs; type: cell-based; conditions: up to 1 mg/mL, 30 min at 37 °C
# Outline: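 Blood from control rats drawn into aqueous EDTA and spun at 8000 rpm for 10 min. RBCs washed three times in PBS (pH 7.4) and diluted 1:10. Diluted cells (100 μL) mixed with 900 μL PBS containing test compound at 0.1 to 1 mg/mL. Blank PBS served as negative control and 1% Triton X-100 as positive control. Incubated 30 min at 37 °C with shaking, spun at 4 °C, supernatant absorbance read at 540 nm. % hemolysis scaled between the PBS and Triton absorbances.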
# CYP2E1 = conditions: cited from earlier work
# [4] = at the concentration range of 250–1000 μM
# Sequence of urease from Canavalin ensiformis (jack bean) (P07374 whole entry, looked up): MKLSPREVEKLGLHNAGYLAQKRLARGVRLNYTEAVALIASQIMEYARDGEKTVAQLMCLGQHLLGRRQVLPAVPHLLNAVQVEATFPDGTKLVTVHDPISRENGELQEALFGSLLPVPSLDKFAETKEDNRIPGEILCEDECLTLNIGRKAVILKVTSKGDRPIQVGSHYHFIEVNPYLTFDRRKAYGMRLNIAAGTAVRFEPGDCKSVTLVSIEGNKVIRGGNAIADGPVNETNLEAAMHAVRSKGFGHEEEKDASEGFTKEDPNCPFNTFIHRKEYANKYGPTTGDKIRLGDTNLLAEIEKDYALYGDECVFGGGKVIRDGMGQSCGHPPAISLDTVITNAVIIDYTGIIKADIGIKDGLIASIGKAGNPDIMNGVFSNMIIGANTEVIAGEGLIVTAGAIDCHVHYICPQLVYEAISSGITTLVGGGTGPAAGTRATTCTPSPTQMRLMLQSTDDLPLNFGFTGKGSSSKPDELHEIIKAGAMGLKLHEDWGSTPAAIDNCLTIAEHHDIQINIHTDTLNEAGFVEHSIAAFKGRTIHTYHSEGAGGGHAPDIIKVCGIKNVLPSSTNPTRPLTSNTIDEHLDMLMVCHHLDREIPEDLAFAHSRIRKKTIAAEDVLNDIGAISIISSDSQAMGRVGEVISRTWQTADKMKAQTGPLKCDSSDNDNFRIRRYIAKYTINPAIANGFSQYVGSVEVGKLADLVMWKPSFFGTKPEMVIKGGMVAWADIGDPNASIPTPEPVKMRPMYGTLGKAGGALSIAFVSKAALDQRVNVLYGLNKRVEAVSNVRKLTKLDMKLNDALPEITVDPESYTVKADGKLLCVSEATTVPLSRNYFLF
IC50 [1],"inhibition of HRP [2, 4]",SMILES,effect on proliferation of lymphocytes (rat splenic lymphocytes),IC50 (OATP1B3),effect on oral exposure of rosuvastatin [3],RBCs lysis (% Hb released relative to positive and negative controls) (red blood cells),effect on expression of CYP2E1 (CYP2E1),inhibition of HRP ([2]; at a concentration of 1000 μM)
,,"NC(=O)NO [HU, Hydroxyurea, reference compound]",decreased,,,,,
635 µM,53–70%,O=C(O)c1cc(O)c(O)c(O)c1 [gallic acid],significantly elevated the proliferation of lymphocytes,1.6 µM,augmented the oral exposure of rosuvastatin,,,
780 µM,40–64%,"C[C@@H]1O[C@@H](OC[C@H]2O[C@@H](Oc3c(-c4ccc(O)c(O)c4)oc4cc(O)cc(O)c4c3=O)[C@H](O)[C@@H](O)[C@@H]2O)[C@H](O)[C@H](O)[C@H]1O [rutin, Rutin]",no considerable influence,,,≤ 5%,enhanced its expression,
,,"[N-]=[N+]=[N-].[Na+] [sodium azide, reference compound]",,,,,,97%
